Bioassay records: PubChem, Johns Hopkins Ion Channel Center
TRPC4 potent: positive allosteric modulators of TRPC4, primary screen, cell-based, mouse TRPC4beta, HEK293 mu-opioid, Fluo-4 calcium | actives 0.42% (n = 310,000) | AID 2227, 2009 | DAMGO EC20, Fluo-4 Ca2+ flux; stronger effect = higher value | B-score at 10 µM;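 active means B-score of calcium response area above 5 SD of library B-scores, with initial fluorescence ratio within 5 SD of library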;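 further: B-score of integrated fluorescence ratio over time as area under calcium response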
TRPC6 act: mouse TRPC6 channel activators, primary screen, cell-based, HEK293, membrane potential dye; Short transient receptor potential channel 6 (Mus musculus), Q61143; B-score at 10 µM; HEK293-TRPC6 membrane potential dye fluorescence; stronger effect = higher value; actives 0.13% (n = 310,000);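 active means B-score of the integrated fluorescence ratio above library mean plus 3 SD, and starting fluorescence ratio within library mean plus 5 SD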;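 further: higher score means more depolarization so channel activation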
TRPC6 inhibitor: mouse TRPC6 channel inhibitors, primary screen, cell-based, HEK293, membrane potential dye. ACh-evoked depolarization; stronger effect = lower value. B-score at 10 µM. actives 1.1% (n = 310,000);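 active means B-score under library mean minus 3 SD, initial fluorescence not abnormally high, positive integrated signal ratio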;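 further: B-score derived from integrated fluorescence ratio over the kinetic read; more negative B-score means stronger inhibition of depolarization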
TRPC4 inh: inhibitors of mouse TRPC4 channel, primary screen, Fluo4 calcium, HEK293 TRPC4beta/mu-opioid cells. Short transient receptor potential channel 4 (Mus musculus), Q9QUQ5. DAMGO-evoked Fluo4 calcium flux; stronger effect = lower value. B-score at 10 µM. actives 0.39% (n = 300,000);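 active means B-score over 3 SD under the library average, no early fluorescence shift, positive overall ratio signal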
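Test system – stable TRPC4beta/mu-opioid receptor HEK293 cells · Probe or stimulus – DAMGO, a submaximal dose followed by a maximal one · Dosing – one concentration per compound · Signal – Fluo4 calcium fluorescence by kinetic imaging, 5 s 1 Hz baseline · Evaluation – per-well B score of integrated baseline-normalized Fluo4 ratio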
TRPC4 act: activators of mouse TRPC4 channel, primary screen, Fluo4 calcium, HEK293 TRPC4beta/mu-opioid cells; actives 0.49% (n = 310,000); Fluo4 calcium fluorescence; stronger effect = higher value; B-score at 10 µM;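 active means B-score above 5 SD of library B-scores, and initial fluorescence ratio not above library mean plus 5 SD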;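 further: positive B-score marks a calcium rise read as TRPC4 activation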
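Assay system: HEK293 cells stably co-expressing mouse TRPC4beta and mu-opioid receptor / Timing: Fluo4 dye loading 45 min at room temperature, 110 s recording / Signal: Fluo4 calcium-sensitive dye fluorescence, kinetic, 1 Hz baseline / Read-out: integrated baseline-normalised fluorescence ratio, converted to per-well B score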
HEK293 MPD ctr: parental HEK293 membrane potential modulation, confirmation, counter-screen for TRPC6 modulator project, cell-based | shares compounds with TRPC6 inhibitor | membrane potential dye fluorescence | membrane potential signal change, % at 10 µM | actives 51% (n = 2,400);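 active means membrane potential signal moves up or down beyond 5 SD from buffer-only wells, on both duplicate plates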
HEK293 MPD ctr 2: second check of TRPC6 modulator effects in parental HEK293 cells; inhibition, % at 10 µM; membrane potential dye fluorescence; after compound, maximal acetylcholine stimulation; actives 14% (n = 2,400); shares compounds with TRPC6 inhibitor;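 active means membrane potential signal drops by more than 5 SD from the mean control signal, in both duplicate plates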;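 further: plate controls were acetylcholine ECmax control wells for no effect and buffer only wells for full effect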
TRPC4 ctr mod: TRPC4 modulation by TRPC6 hit compounds, confirmation, selectivity assay for TRPC6 modulator project, cell-based, HEK293 TRPC4/mu-opioid, membrane potential dye, mouse. shares compounds with TRPC6 inhibitor. percent change from control (negative = decrease, positive = increase), % at 10 µM. membrane potential fluorescence. actives 69% (n = 2,400);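 active means membrane potential signal moved up or down beyond 5 SD of buffer control wells, in both duplicate plates, actives on both sides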;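 further: plate controls were assay buffer wells for no effect and DAMGO maximal-effect wells for full effect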
TRPC4/MOR inh 2: second selectivity test of TRPC6 modulators against mouse TRPC4; actives 55% (n = 2,400); inhibition, % at 10 µM; shares compounds with TRPC6 inhibitor; HEK293 TRPC4/mu-opioid, membrane potential dye fluorescence; stimulated with maximal-effect DAMGO;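 active means drop in membrane potential signal beyond 5 SD of the control wells in both duplicate plates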;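 further: TRPC4 counter screen for TRPC6 hits run under conditions tuned for TRPC6 not TRPC4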
TRPC6 inh conf: mouse TRPC6 channel inhibitors, confirmation, HEK293 cells, membrane potential dye, duplicate; inhibition, % at 10 µM; shares compounds with TRPC6 inhibitor; ACh-evoked depolarization; actives 43% (n = 3,300); AID 488960, 2010;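 active means fluorescence ratio falls more than 5 SD below the full-stimulation control mean, in both duplicate runs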;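 further: integrated fluorescence ratio of peak minus minimum over baseline after agonist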
TRPC6 act conf: mouse TRPC6 channel activators, confirmation, HEK293 cells, membrane potential dye, duplicate | shares compounds with TRPC6 inhibitor | HEK293-TRPC6 membrane potential dye fluorescence, FDSS | activation, % at 10 µM | actives 11% (n = 2,800) | AID 488961, 2010;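 active means ratio signal rise beyond 5 SD above unstimulated control wells' mean, seen in both duplicate runs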;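 further: plate controls were buffer EC0 wells for no effect and acetylcholine ECmax response for full effect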
* marks the source's active call; other numbers are inactive results; i = inactive; x = no result shown. Only some compounds are listed: those with a hit (about 2.3% of all), similar ones and a draw of the others.

SMILES	TRPC4 potent	TRPC6 act	TRPC6 inhibitor	TRPC4 inh	TRPC4 act	HEK293 MPD ctr	HEK293 MPD ctr 2	TRPC4 ctr mod	TRPC4/MOR inh 2	TRPC6 inh conf	TRPC6 act conf
Cc1cccc2c(=O)cc(C)n(CC(=O)N3CCCCC3)c12	i	i	-6.18*	i	i	-260.5%*	i	-46.5%*	28.5%*	i	i
COCCn1c(=S)[nH]c2cc(C(=O)N3CC(C)CC(C)C3)ccc2c1=O (configuration not stated)	i	i	i	i	i	x	x	x	x	x	x
CCOC(=O)c1c(-c2ccccc2)oc2ccc(OCC(O)CN(C)C)cc12 (configuration not stated)	i	i	i	i	i	x	x	x	x	x	x
COc1ccccc1CN1CC(C(=O)NC2CCOCC2)CCC1=O (configuration not stated)	i	i	i	i	i	x	x	x	x	x	x
CCOC(=O)c1cnc2c(C)c(Cl)ccc2c1NCCCN1CCOCC1	i	i	i	i	i	x	x	x	x	x	x
OCCn1c(-c2ccc(F)cc2)csc1=Nc1ccccc1	i	i	-7.45*	i	i	119.5%*	i	12.5%*	31.0%*	74.0%*	x
Cc1cc(N2CCN(C(=O)Nc3ccccc3C#N)CC2)c2ccccc2n1	i	i	-6.66*	i	i	-229.5%*	i	-39.5%*	44.5%*	42.0%*	i
Cc1cccn2c(=O)c3cc(C(=O)NCC4CCCO4)c(=N)n(CC4CCCO4)c3nc12 (configuration not stated)	i	i	i	i	i	x	x	x	x	x	x
COc1ccc(C(C(=O)NC2CCCC2)N(C(=O)c2csnn2)C2CCCC2)cc1 (configuration not stated)	i	i	-6.31*	i	i	i	i	18.0%*	i	i	x
Cc1nc(N2CCCCC2)sc1C(=O)c1ccc(SCCO)c([N+](=O)[O-])c1	i	i	i	i	i	x	x	x	x	x	x
COc1ccc(S(=O)(=O)N2CCCCCC2)cc1C(=O)NCCOc1ccc(C)cc1	i	i	-5.51*	i	i	172.0%*	i	27.0%*	i	i	x
CCOC(=O)N1CCN(c2ccc(S(=O)(=O)N(Cc3ccccc3)Cc3ccccc3)cn2)CC1	i	i	-5.32*	i	i	i	i	11.5%*	i	i	i
CC(=O)Nc1ccc(S(=O)(=O)NCCC(=O)NCC2COc3ccccc3O2)cc1 (configuration not stated)	i	i	i	i	i	x	x	x	x	x	x
CN(C1=C(NC(=O)c2ccc(Cl)cc2)C(=O)c2ccccc2C1=O)c1ccccc1	i	i	-5.14*	i	i	-99.5%*	i	-31.5%*	65.0%*	i	i
CCOc1ccc2[nH]c3c(NCC(C)C)ncnc3c2c1	i	i	i	i	i	x	x	x	x	x	x
COCCn1c(=N)c(C(=O)NCc2ccco2)cc2c(=O)n3cc(C)ccc3nc21	i	i	-8.24*	x	i	422.5%*	119.5%*	-74.0%*	39.5%*	50.5%*	i
COC(=O)c1ccc(-c2ccc(/C=N/NC(=O)Cc3nnc(N)s3)o2)cc1	i	i	i	i	i	x	x	x	x	x	x
CC(=O)N1CCN(C2=Nc3cccc4cccc2c34)CC1	i	i	-8.14*	i	i	-226.5%*	i	-97.0%*	48.0%*	57.0%*	i
CCN1CCN(c2nc3c(c(=O)[nH]c(=O)n3C)n2CCCSc2ncccn2)CC1	i	i	-5.41*	i	i	-188.5%*	i	-22.0%*	46.5%*	i	i
COc1ccc(C(=O)NNC(=S)NC(=O)c2cccnc2)cc1	i	i	i	i	i	x	x	x	x	x	x
Oc1ccccc1-c1nc(NCc2ccco2)c2ccccc2n1	i	i	i	i	i	x	x	x	x	x	x
CCOC(=O)c1ccc2c(c1)nc(-c1ccccn1)n2CC	i	i	-5.54*	i	i	i	i	i	i	i	i
COc1ccc(CCNC(=O)c2cc3c(=O)n4ccccc4nc3n(CC3CCCO3)c2=N)cc1OC (configuration not stated)	i	i	-5.05*	i	i	106.0%*	i	12.5%*	i	45.5%*	x
